Measurements from ChEMBL document CHEMBL1629690, “Development of hexadecyloxypropyl tenofovir (CMX157) for treatment of infection caused by wild-type and nucleoside/nucleotide-resistant HIV” (Antimicrob Agents Chemother, 2010).

These molecules were tested on Human immunodeficiency virus 1 (assay: Antiviral activity against HIV1 isolate 204 harboring reverse transcriptase M41L/L210W/T215Y/M184V mutant gene by phenosense assay relative to wild type). Conditions: not given.
Format: functional
In short: (§1)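 PhenoSense HIV recombinant virus assay: patient-derived HIV-1 with major NRTI resistance mutations tested against increasing drug concentrations to give inhibition curves. EC50 is the concentration giving 50% inhibition. Fold change is the test recombinant EC50 divided by the EC50 of a drug-sensitive wild-type reference virus. Panel of 30 NRTI-resistant isolates plus two wild-type viruses.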

Row | SMILES | fold change (FC)
1 | C[C@H](Cn1cnc2c(N)ncnc21)OCP(=O)(O)O [TENOFOVIR ANHYDROUS] | 1

These molecules were tested on Human immunodeficiency virus 1 (assay: Antiviral activity against HIV1 isolate 180 harboring reverse transcriptase K65R mutant gene obtained as site-directed mutant of NL4-3 by phenosense assay relative to wild type). Conditions: not given.
Format: functional
In short: (§2)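 Recombinant-virus PhenoSense HIV assay run on a panel of 30 NRTI-resistant HIV-1 mutants and two wild-type viruses. Each virus is tested across increasing drug concentrations to give an inhibition curve and EC50. Fold change is the test recombinant EC50 divided by the EC50 of the drug-sensitive wild-type reference virus.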

Row | SMILES | fold change (FC)
2 | C[C@H](Cn1cnc2c(N)ncnc21)OCP(=O)(O)O [TENOFOVIR ANHYDROUS] | 2

The molecules below were run on Human immunodeficiency virus 1 (assay: Antiviral activity against HIV1 isolate 200 harboring reverse transcriptase M41L/L210W/T215Y mutant gene by phenosense assay). Conditions: Human immunodeficiency virus 1, isolate 200.
Format: functional, organism-based
In short: as §2

Row | SMILES | EC50
3 | C[C@H](Cn1cnc2c(N)ncnc21)OCP(=O)(O)O [TENOFOVIR ANHYDROUS] | 2200 nM

These molecules were tested on Human immunodeficiency virus 1 (assay: Antiviral activity against HIV1 isolate 162 harboring reverse transcriptase A62V/V75I/F77L/Y115F/F116Y/Q151M/M184V mutant gene by phenosense assay). Conditions: Human immunodeficiency virus 1, isolate 162.
Format: functional, organism-based
In short: as §2

Row | SMILES | EC50
4 | C[C@H](Cn1cnc2c(N)ncnc21)OCP(=O)(O)O [TENOFOVIR ANHYDROUS] | 1100 nM

These molecules were tested on Human immunodeficiency virus 1 (assay: Antiviral activity against HIV1 isolate 217 harboring reverse transcriptase D67N/K70E/M184V mutant gene by phenosense assay relative to wild type). Conditions: not given.
Format: functional
In short: as §1

Row | SMILES | fold change (FC)
5 | C[C@H](Cn1cnc2c(N)ncnc21)OCP(=O)(O)O [TENOFOVIR ANHYDROUS] | 0.64

What follows are molecules tested on Human immunodeficiency virus 1 (assay: Antiviral activity against HIV1 isolate 217 harboring reverse transcriptase D67N/K70E/M184V mutant gene by phenosense assay). Conditions: Human immunodeficiency virus 1, isolate 217.
Format: functional, organism-based
In short: as §1

Row | SMILES | EC50
6 | C[C@H](Cn1cnc2c(N)ncnc21)OCP(=O)(O)O [TENOFOVIR ANHYDROUS] | 500 nM

Each molecule was assayed on Human immunodeficiency virus 1 (assay: Antiviral activity against HIV1 isolate 201 harboring reverse transcriptase M41L/L210W/T215Y mutant gene by phenosense assay relative to wild type). Conditions: not given.
Format: functional
In short: as §1

Row | SMILES | fold change (FC)
7 | C[C@H](Cn1cnc2c(N)ncnc21)OCP(=O)(O)O [TENOFOVIR ANHYDROUS] | 3

The molecules below were run on Human immunodeficiency virus 1 (assay: Antiviral activity against HIV1 isolate 212 harboring reverse transcriptase L210W/T215Y mutant gene by phenosense assay). Conditions: Human immunodeficiency virus 1, isolate 212.
Format: functional, organism-based
In short: as §1

Row | SMILES | EC50
8 | C[C@H](Cn1cnc2c(N)ncnc21)OCP(=O)(O)O [TENOFOVIR ANHYDROUS] | 1000 nM

What follows are molecules tested on Human immunodeficiency virus 1 (assay: Antiviral activity against HIV1 isolate 157 harboring reverse transcriptase L74V/M184V mutant gene by phenosense assay). Conditions: Human immunodeficiency virus 1, isolate 157.
Format: functional, organism-based
In short: as §2

Row | SMILES | EC50
9 | C[C@H](Cn1cnc2c(N)ncnc21)OCP(=O)(O)O [TENOFOVIR ANHYDROUS] | 230 nM

Each molecule was assayed on Human immunodeficiency virus 1 (assay: Antiviral activity against HIV1 isolate 220 harboring reverse transcriptase K70E/M184V mutant gene by phenosense assay relative to wild type). Conditions: not given.
Format: functional
In short: as §1

Row | SMILES | fold change (FC)
10 | C[C@H](Cn1cnc2c(N)ncnc21)OCP(=O)(O)O [TENOFOVIR ANHYDROUS] | 0.61

Each molecule was assayed on Human immunodeficiency virus 1 (assay: Antiviral activity against HIV1 isolate 211 harboring reverse transcriptase D67N/K70R/T215F/K219E/M184V mutant gene by phenosense assay). Conditions: Human immunodeficiency virus 1, isolate 211.
Format: functional, organism-based
In short: as §1

Row | SMILES | EC50
11 | C[C@H](Cn1cnc2c(N)ncnc21)OCP(=O)(O)O [TENOFOVIR ANHYDROUS] | 700 nM

Each molecule was assayed on Human immunodeficiency virus 1 (assay: Antiviral activity against HIV1 isolate 180 harboring reverse transcriptase K65R mutant gene obtained as site-directed mutant of NL4-3 by phenosense assay). Conditions: Human immunodeficiency virus 1, isolate 180.
Format: functional, organism-based
In short: as §2

Row | SMILES | EC50
12 | C[C@H](Cn1cnc2c(N)ncnc21)OCP(=O)(O)O [TENOFOVIR ANHYDROUS] | 1600 nM

The molecules below were run on Human immunodeficiency virus 1 (assay: Antiviral activity against HIV1 isolate 063 harboring reverse transcriptase M41L/D67N/K70R/M184V/L210W/T215Y/K219E mutant gene by phenosense assay relative to wild type). Conditions: not given.
Format: functional
In short: as §2

Row | SMILES | fold change (FC)
13 | C[C@H](Cn1cnc2c(N)ncnc21)OCP(=O)(O)O [TENOFOVIR ANHYDROUS] | 2.2

Each molecule was assayed on Human immunodeficiency virus 1 (assay: Antiviral activity against HIV1 isolate 071 harboring reverse transcriptase 65R/S68N/184V mutant gene by phenosense assay). Conditions: Human immunodeficiency virus 1, isolate 071.
Format: functional, organism-based
In short: as §2

Row | SMILES | EC50
14 | C[C@H](Cn1cnc2c(N)ncnc21)OCP(=O)(O)O [TENOFOVIR ANHYDROUS] | 940 nM

What follows are molecules tested on Human immunodeficiency virus 1 (assay: Antiviral activity against HIV1 isolate 057 expressing wild type reverse transcriptase gene by phenosense assay). Conditions: Human immunodeficiency virus 1, isolate 057.
Format: functional, organism-based
In short: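 In the PhenoSense recombinant virus assay, virus was tested against increasing drug concentrations. EC50 came from the inhibition curve and was compared with a drug-sensitive reference virus.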

Row | SMILES | EC50
15 | C[C@H](Cn1cnc2c(N)ncnc21)OCP(=O)(O)O [TENOFOVIR ANHYDROUS] | 650 nM

What follows are molecules tested on Human immunodeficiency virus 1 (assay: Antiviral activity against HIV1 isolate 060 harboring reverse transcriptase M41L/D67N/K70R/L210W/T215Y/K219E mutant gene by phenosense assay). Conditions: Human immunodeficiency virus 1, isolate 060.
Format: functional, organism-based
In short: as §2

Row | SMILES | EC50
16 | C[C@H](Cn1cnc2c(N)ncnc21)OCP(=O)(O)O [TENOFOVIR ANHYDROUS] | 3600 nM

These molecules were tested on Human immunodeficiency virus 1 (assay: Antiviral activity against HIV1 isolate 066 harboring reverse transcriptase 184V mutant gene by phenosense assay relative to wild type). Conditions: not given.
Format: functional
In short: as §2

Row | SMILES | fold change (FC)
17 | C[C@H](Cn1cnc2c(N)ncnc21)OCP(=O)(O)O [TENOFOVIR ANHYDROUS] | 0.69
